Calls of active or inactive are those of the source. The calls are words filed in the database; no cut-off is given here. Starred links: 1 amine or outer side, 2 acyl side, 3 side chain; linkers in the order of their positions; H or OH if unused. Positions of bridges follow the written chain, without caps; N, C: chain ends. Non-standard residues stand in square brackets, D forms with d. Residues, ends and D or L forms follow the SMILES beside them. X2 = CCC(CC)(CC(=O)[*:1])S[*:2]; X1 = CC(C)(CC(=O)[*:1])S[*:2]; Mpa = O=C(O)CCS
Columns and labels:
[1] = Antioxytocic activity in Sherman albino rat uterus assessed as inhibition of oxytocin-induced contraction; format: functional, tissue-based
Method in brief: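 Isolated rat uterus in magnesium-free van Dyke-Hastings solution. The antagonist was added to the bath immediately before injection of agonist (USP Posterior Pituitary Reference Standard). pA2 was calculated per Schild as the −log molar antagonist concentration reducing the response to 2X units of agonist to that of X units. A pA2 was computed per assay group and reported as mean ± SE.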

Rattus norvegicus [2] = assay: Antivasopressor activity in iv dosed phenoxybenzamine-treated rat assessed as inhibition of lysine-vasopressin-induced vasopressor response; format: functional, organism-based; conditions: read-out: pA2 (converted)
Method in brief: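 Urethane-anesthetized, phenoxybenzamine-treated rats as in the standard rat vasopressor assay. The antagonist was given iv immediately before iv injection of agonist standard, with LVP as agonist. pA2 is the −log molar antagonist concentration halving the effect of a doubled agonist dose. Peptide was assumed uniformly distributed in blood volume. pA2 was computed per assay group and reported as mean ± SE.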

[3] = Oxytocic activity in Sherman albino rat uterus assessed as contraction; format: functional
Rattus norvegicus [4] = assay: Antidiuretic activity in sc dosed Brattleboro rat hereditary hypothalamic diabetes insipidus model measured over 6 hrs; format: functional, Urine
Method in brief: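 Brattleboro rats with hereditary hypothalamic diabetes insipidus received a single sc injection of 100 ng/kg. Inhibition of diuresis was followed over time to record its duration.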

Rattus norvegicus [5] = assay: Ratio of dPVDAVP to compound for antidiuretic activity in sc dosed Brattleboro rat hereditary hypothalamic diabetes insipidus model
Rattus norvegicus [6] = assay: Antidiuretic activity in Brattleboro rat hereditary hypothalamic diabetes insipidus model at 100 ug/kg, sc measured over 1.7 hrs; format: functional, organism-based; conditions: Urine
Method in brief: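 Single subcutaneous injection into Brattleboro rats with hereditary hypothalamic diabetes insipidus. The value recorded is the duration, in hours, for which diuresis was inhibited (antidiuresis) after dosing.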

Rattus norvegicus [7] = assay: Antidiuretic antagonist activity in sc dosed Brattleboro rat hereditary hypothalamic diabetes insipidus model; format: functional, organism-based; conditions: Urine
Rattus norvegicus [8] = organism: Rattus norvegicus; assay: Antivasopressor activity in phenoxybenzamine-treated rat assessed as inhibition of angiotensin 2-induced vasopressor response; format: functional, organism-based
Rattus norvegicus [9] = assay: Antivasopressor activity in phenoxybenzamine-treated rat assessed as inhibition of arginine-vasopressin-induced vasopressor response at 10 ug/kg, iv measured for >= 2.5 hrs; format: functional, organism-based
Method in brief: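 Rats received a single iv injection of 10 μg/kg antagonist. Vasopressor responses to AVP challenges of 10-40 mU/kg (about 25-100 ng/kg) were then followed. The duration of inhibition was recorded as an average period.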

Rattus norvegicus [10] = assay: Antidiuretic activity in sc dosed Brattleboro rat hereditary hypothalamic diabetes insipidus model; format: functional, organism-based; conditions: Urine
Rattus norvegicus [11] = organism: Rattus norvegicus; assay: Antivasopressor activity in phenoxybenzamine-treated rat assessed as inhibition of norepinephrine-induced vasopressor response; format: functional, organism-based

For `CCC1(CC)CC(=O)N[C@@H](Cc2ccc(O)cc2)C(=O)N[C@@H](Cc2ccccc2)C(=O)N[C@@H](CCC(N)=O)C(=O)N[C@@H](CC(N)=O)C(=O)N[C@H](C(=O)N2CCC[C@H]2C(=O)N[C@@H](CCCCN)C(=O)NCC(N)=O)CSS1` (YFQNCPKG-NH2; linker N-5 via X2), the pA2 [1] was 6.84 and the Kb (Rattus norvegicus [2]) was 70.8 nM.
Work on `CC(C)[C@@H]1NC(=O)[C@H](Cc2ccccc2)NC(=O)[C@H](Cc2ccc(O)cc2)NC(=O)CCSSC[C@@H](C(=O)N2CCC[C@H]2C(=O)N[C@H](CCCNC(=N)N)C(=O)NCC(N)=O)NC(=O)[C@H](CC(N)=O)NC1=O` ([Mpa]YFVNCP[dR]G-NH2; disulfide 1-6) yielded an Activity [3] of 8 U/mg, an Activity (Rattus norvegicus [4]) of 1230 U/mg and a Ratio (Rattus norvegicus [5]) of 10.
In the case of `N=C(N)NCCC[C@H](NC(=O)[C@@H]1CCCN1C(=O)[C@@H]1CSSC[C@H](N)C(=O)N[C@@H](Cc2ccc(O)cc2)C(=O)N[C@@H](Cc2ccccc2)C(=O)N[C@@H](CCC(N)=O)C(=O)N[C@@H](CC(N)=O)C(=O)N1)C(=O)NCC(N)=O`, the Activity (Rattus norvegicus [6]) is reported as “Active”.
In the case of `CC(C)[C@@H]1NC(=O)[C@H](Cc2ccccc2)NC(=O)[C@H](Cc2ccc(O)cc2)NC(=O)CC(C)(C)SSC[C@@H](C(=O)N2CCC[C@H]2C(=O)N[C@H](CCCNC(=N)N)C(=O)NCC(N)=O)NC(=O)[C@H](CC(N)=O)NC1=O` (YFVNCP[dR]G-NH2; linker N-5 via X1), the Activity (Rattus norvegicus [7]) is reported as “inactive”, the inhibition (Rattus norvegicus [8]) is reported as “inactive” and the Activity (Rattus norvegicus [4]) is reported as 123 U/mg. The inhibition (Rattus norvegicus [9]) was “Active”, the pA2 [1] was 7.23 and the Activity (Rattus norvegicus [10]) was “Active”. For the same molecule, the inhibition (Rattus norvegicus [11]) was “inactive”.

— ChEMBL document CHEMBL3272240, “[1-deaminopenicillamine,4-valine]-8-D-arginine-vasopressin, a highly potent inhibitor of the vasopressor response to arginine-vasopressin” (J Med Chem, 1977)
